In ChEMBL document CHEMBL1139252, “Inhibition of purple acid phosphatase with alpha-alkoxynaphthylmethylphosphonic acids” (Bioorg Med Chem Lett, 2009):
The source made the active and inactive calls. The calls are words filed in the database; no cut-off is given here.

Key:
Sus scrofa [1] = species: Sus scrofa; test: Activity of pig PAP at pH 4.9
[2] = target: T1, Fe(3+)-Zn(2+) purple acid phosphatase (Phaseolus vulgaris) (UniProt P80366); test: Inhibition of red kidney bean PAP at pH 6.2
T1 sequence (whole entry): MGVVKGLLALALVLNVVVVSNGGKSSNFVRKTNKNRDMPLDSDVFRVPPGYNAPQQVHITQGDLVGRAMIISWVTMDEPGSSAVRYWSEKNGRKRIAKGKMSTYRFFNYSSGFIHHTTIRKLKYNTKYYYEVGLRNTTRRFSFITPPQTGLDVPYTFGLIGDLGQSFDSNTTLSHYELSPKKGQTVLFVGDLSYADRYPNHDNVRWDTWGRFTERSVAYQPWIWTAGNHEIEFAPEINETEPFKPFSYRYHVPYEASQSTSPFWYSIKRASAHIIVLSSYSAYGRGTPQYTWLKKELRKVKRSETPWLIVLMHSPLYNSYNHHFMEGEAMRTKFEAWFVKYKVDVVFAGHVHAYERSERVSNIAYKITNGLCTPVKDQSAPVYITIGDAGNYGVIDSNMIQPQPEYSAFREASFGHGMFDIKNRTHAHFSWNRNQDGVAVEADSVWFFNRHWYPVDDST
In short: (§1)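 Each enzyme was run at its own pH optimum: red kidney bean PAP at pH 6.2 and pig PAP at pH 4.9. IC50 values were determined experimentally. Separate inhibition constants were derived for binding to the free enzyme and to the enzyme–substrate complex.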

Sus scrofa [3] = species: Sus scrofa; test: Inhibition of pig PAP at pH 4.9; in short: as §1
Homo sapiens = species: Homo sapiens; test: Inhibition of human PAP

Row | SMILES | Km (Sus scrofa [1]) [µM] | Kic [2] [mM] | Kiuc [2] [mM] | logIC50 [2] | Kic (Sus scrofa [3]) [mM] | Kiuc (Sus scrofa [3]) [mM] | logIC50 (Sus scrofa [3]) | Activity (Homo sapiens)
1 | CCCCCCCCOC(c1cccc2ccccc12)P(=O)(O)O (racemic) | 1500 | 0.05 | 0.129 | -1 | 0.023 | 0.044 | -1.5 | 
2 | O=P(O)(O)Cc1cccc2ccccc12 |  |  |  | > 0.845 |  |  |  | 
3 | CCCCCCOC(c1cccc2ccccc12)P(=O)(O)O (racemic) | 2650 | 1.47 | 1.43 | 0 |  |  | -0.37 | 
4 | O=P(O)(O)C(O)c1cccc2ccccc12 (configuration not stated) |  |  |  | 0.7 |  |  |  | inactive
5 | CCCCCCCCCCOC(c1cccc2ccccc12)P(=O)(O)O (racemic) | 1130 | 0.004 | 0.03 | -2.1 | 0.017 | 0.02 | -1.7 | 
